Common to all, as to format: cell-based
Assay [1] has as its target Sodium-dependent dopamine transporter (Homo sapiens, UniProt Q01959). Description: In vitro displacement of [3H]GBR-12935 from human dopamine transporter expressed in HEK293 cells. In short, it runs like this:
(§1)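 Competitive binding using cloned human transporters expressed in HEK-293 cells. NET was labelled with [³H]nisoxetine and DAT with [³H]GBR12935, following a previously published procedure.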
On the technique in general: In a radioligand displacement assay an active substance lowers the binding of a labelled ligand.

Assay [2] concerns the target Sodium-dependent noradrenaline transporter (Homo sapiens, UniProt P23975). Briefly: In vitro displacement of [3H]nisoxetine from human norepinephrine transporter expressed in HEK293 cells. In short, it runs like this: as §1
The target of assay [3] is Sodium-dependent serotonin transporter (Homo sapiens, UniProt P31645). Briefly: In vitro displacement of [3H]paroxetine from human serotonin transporter expressed in HEK293 cells.

Experimental findings from ChEMBL document CHEMBL1145212, “Fluorinated diaryl sulfides as serotonin transporter ligands: synthesis, structure-activity relationship study, and in vivo evaluation of fluorine-18-labeled compounds as PET imaging agents” (J Med Chem, 2005) are described below.

Structures are written as SMILES.

Sequence of Sodium-dependent serotonin transporter (P31645 whole entry): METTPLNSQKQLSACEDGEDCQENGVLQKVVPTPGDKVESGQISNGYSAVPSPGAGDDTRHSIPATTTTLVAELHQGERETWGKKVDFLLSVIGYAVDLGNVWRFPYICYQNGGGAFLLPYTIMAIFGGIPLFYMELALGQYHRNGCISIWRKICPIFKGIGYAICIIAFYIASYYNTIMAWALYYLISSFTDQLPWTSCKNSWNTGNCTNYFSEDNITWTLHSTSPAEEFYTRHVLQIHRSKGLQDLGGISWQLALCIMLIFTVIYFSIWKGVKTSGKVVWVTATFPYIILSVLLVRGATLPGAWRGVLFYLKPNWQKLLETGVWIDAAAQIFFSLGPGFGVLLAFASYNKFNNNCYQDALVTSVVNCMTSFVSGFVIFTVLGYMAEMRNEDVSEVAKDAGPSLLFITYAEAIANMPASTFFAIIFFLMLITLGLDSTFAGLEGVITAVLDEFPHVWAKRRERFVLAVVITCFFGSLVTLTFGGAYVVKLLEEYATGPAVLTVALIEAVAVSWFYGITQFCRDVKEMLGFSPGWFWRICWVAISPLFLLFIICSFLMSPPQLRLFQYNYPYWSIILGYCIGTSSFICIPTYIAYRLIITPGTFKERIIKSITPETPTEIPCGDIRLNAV
Sequence of Sodium-dependent noradrenaline transporter (P23975 whole entry): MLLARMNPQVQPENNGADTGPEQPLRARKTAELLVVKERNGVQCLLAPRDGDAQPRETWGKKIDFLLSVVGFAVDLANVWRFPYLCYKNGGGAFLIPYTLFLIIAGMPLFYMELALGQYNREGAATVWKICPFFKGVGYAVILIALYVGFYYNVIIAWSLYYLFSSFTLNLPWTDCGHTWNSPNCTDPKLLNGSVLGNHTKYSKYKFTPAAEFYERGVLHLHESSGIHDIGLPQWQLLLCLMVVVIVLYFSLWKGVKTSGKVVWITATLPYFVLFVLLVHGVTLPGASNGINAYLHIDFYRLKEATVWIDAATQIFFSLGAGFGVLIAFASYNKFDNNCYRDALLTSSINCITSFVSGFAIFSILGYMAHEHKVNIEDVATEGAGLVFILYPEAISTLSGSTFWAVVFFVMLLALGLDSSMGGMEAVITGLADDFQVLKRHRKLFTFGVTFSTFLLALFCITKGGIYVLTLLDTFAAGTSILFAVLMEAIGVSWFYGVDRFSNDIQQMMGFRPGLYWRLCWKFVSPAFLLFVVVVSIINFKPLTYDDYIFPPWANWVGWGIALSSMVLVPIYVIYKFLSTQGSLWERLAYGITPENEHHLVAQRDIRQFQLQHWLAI
Sequence of Sodium-dependent dopamine transporter (Q01959 whole entry): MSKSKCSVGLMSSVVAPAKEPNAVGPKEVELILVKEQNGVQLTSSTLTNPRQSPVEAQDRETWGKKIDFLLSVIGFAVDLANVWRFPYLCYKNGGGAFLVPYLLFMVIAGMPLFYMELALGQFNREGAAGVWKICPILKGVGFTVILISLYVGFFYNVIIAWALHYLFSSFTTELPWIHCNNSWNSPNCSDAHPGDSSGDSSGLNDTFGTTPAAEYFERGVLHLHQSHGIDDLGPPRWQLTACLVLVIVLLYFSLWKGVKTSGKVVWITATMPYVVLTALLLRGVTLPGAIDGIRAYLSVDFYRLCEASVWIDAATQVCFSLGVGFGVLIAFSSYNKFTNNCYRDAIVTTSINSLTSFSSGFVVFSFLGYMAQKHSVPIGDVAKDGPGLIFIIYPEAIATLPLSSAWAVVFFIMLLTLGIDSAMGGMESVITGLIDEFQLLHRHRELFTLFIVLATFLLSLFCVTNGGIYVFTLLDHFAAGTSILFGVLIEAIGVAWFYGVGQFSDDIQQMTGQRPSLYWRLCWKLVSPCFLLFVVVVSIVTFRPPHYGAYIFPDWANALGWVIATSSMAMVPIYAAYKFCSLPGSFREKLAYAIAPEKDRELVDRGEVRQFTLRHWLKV

In the case of `CCCNCc1ccccc1Sc1ccc(C)cc1N`, the Ki in assay [1] is 3.55 µM; in assay [2] it was above 10 µM.
For the compound `CN(C)Cc1ccccc1Sc1ccc(I)cc1N`, affinity in assay [3] was put at a Ki of 0.00107 µM.
As for `Cc1ccc(Sc2ccccc2CN)c(N)c1`, the Ki turned out to be 5.3 µM in assay [1], 0.03 µM in assay [3] and 4.44 µM in assay [2].

As usually defined, the Ki is the equilibrium dissociation constant of an inhibitor or competing ligand from its target. Lower therefore signals a stronger hold on the target.
